# Experimental data taken from ChEMBL document CHEMBL1255409, “In vitro activity of ceftaroline against 623 diverse strains of anaerobic bacteria” (2010).
# How the values were obtained:
# Bacteroides caccae = assay: Antimicrobial activity against Bacteroides caccae under anaerobic conditions after 44 hrs by CLSI-M11-47 protocol based agar dilution method; format: functional
# Method in brief: (§1)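 Reference agar dilution per CLSI M11-A7 with plates made on test day. Clinical isolates were stored at −70°C in 20% skim milk, subcultured twice, and 48-h cell paste was suspended in brucella broth to 0.5 McFarland. About 10^5 CFU/spot was applied with a Steers replicator. Plates were incubated 44 h at 37°C anaerobically. MIC was the lowest concentration giving complete inhibition or marked growth reduction versus the drug-free control.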
# [1] = test system: Parabacteroides distasonis; assay: Antimicrobial activity against Bacteroides distasonis under anaerobic conditions after 44 hrs by CLSI-M11-47 protocol based agar dilution method; format: functional; method in brief: as §1
# Prevotella buccae = assay: Antimicrobial activity against Prevotella buccae under anaerobic conditions after 44 hrs by CLSI-M11-47 protocol based agar dilution method; format: functional; conditions: Segatella buccae
# Method in brief: (§2)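 Clinical isolates were stored at −70°C in 20% skim milk and identified phenotypically or by partial 16S rRNA sequencing. Each strain was subcultured twice from frozen stock. Cell paste from 48-h cultures was suspended in brucella broth to a 0.5 McFarland standard. About 10^5 CFU per spot were applied by Steers replicator to agar dilution plates prepared on the day of testing. Plates were incubated 44 h at 37°C in an anaerobic chamber. MIC was taken as the lowest concentration giving complete inhibition or marked reduction of growth versus the drug-free control.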
# Prevotella intermedia = assay: Antimicrobial activity against Prevotella intermedia under anaerobic conditions after 44 hrs by CLSI-M11-47 protocol based agar dilution method; format: functional; method in brief: as §2
# Hoylesella loescheii = assay: Antimicrobial activity against Prevotella loescheii under anaerobic conditions after 44 hrs by CLSI-M11-47 protocol based agar dilution method; format: functional; method in brief: as §2
# Prevotella oris = assay: Antimicrobial activity against Prevotella oris under anaerobic conditions after 44 hrs by CLSI-M11-47 protocol based agar dilution method; format: functional; conditions: Segatella oris; method in brief: as §2
# Veillonella = assay: Antimicrobial activity against Veillonella spp. under anaerobic conditions after 44 hrs by CLSI-M11-47 protocol based agar dilution method; format: functional; method in brief: as §2
# Parvimonas micra = assay: Antimicrobial activity against Parvimonas micra under anaerobic conditions after 44 hrs by CLSI-M11-47 protocol based agar dilution method; format: functional; method in brief: as §2
# [2] = test system: Anaerococcus lactolyticus; assay: Antimicrobial activity against Anaerococcus lactolyticus under anaerobic conditions after 44 hrs by CLSI-M11-47 protocol based agar dilution method; format: functional; method in brief: as §1
# Anaerococcus murdochii = assay: Antimicrobial activity against Anaerococcus murdochii under anaerobic conditions after 44 hrs by CLSI-M11-47 protocol based agar dilution method; format: functional; method in brief: as §1
# Anaerococcus octavius = assay: Antimicrobial activity against Anaerococcus octavius under anaerobic conditions after 44 hrs by CLSI-M11-47 protocol based agar dilution method; format: functional; method in brief: as §1
# Anaerococcus vaginalis = assay: Antimicrobial activity against Anaerococcus vaginalis under anaerobic conditions after 44 hrs by CLSI-M11-47 protocol based agar dilution method; format: functional; method in brief: as §1
# Anaerococcus = assay: Antimicrobial activity against Anaerococcus sp. under anaerobic conditions after 44 hrs by CLSI-M11-47 protocol based agar dilution method; format: functional; method in brief: as §1
# Peptoniphilus harei = assay: Antimicrobial activity against Peptoniphilus harei under anaerobic conditions after 44 hrs by CLSI-M11-47 protocol based agar dilution method; format: functional; method in brief: as §2
# Peptoniphilus lacrimalis = assay: Antimicrobial activity against Peptoniphilus lacrimalis under anaerobic conditions after 44 hrs by CLSI-M11-47 protocol based agar dilution method; format: functional; method in brief: as §2
# Schaalia meyeri = assay: Antimicrobial activity against Actinomyces meyeri under anaerobic conditions after 44 hrs by CLSI-M11-47 protocol based agar dilution method; format: functional; method in brief: as §1
# [3] = test system: Actinomyces neuii subsp. anitratus; assay: Antimicrobial activity against Actinomyces neuii subsp. anitratus under anaerobic conditions after 44 hrs by CLSI-M11-47 protocol based agar dilution method; format: functional, Winkia neuii subsp. anitrata; conditions: Winkia neuii; method in brief: as §1
# Schaalia odontolytica = assay: Antimicrobial activity against Actinomyces odontolyticus under anaerobic conditions after 44 hrs by CLSI-M11-47 protocol based agar dilution method; format: functional; method in brief: as §1
# Actinomyces turicensis = assay: Antimicrobial activity against Actinomyces turicensis under anaerobic conditions after 44 hrs by CLSI-M11-47 protocol based agar dilution method; format: functional; conditions: Schaalia turicensis; method in brief: as §1
# Cutibacterium acnes = assay: Antimicrobial activity against Propionibacterium acnes under anaerobic conditions after 44 hrs by CLSI-M11-47 protocol based agar dilution method; format: functional; method in brief: as §2
# Propionibacterium avidum = assay: Antimicrobial activity against Propionibacterium avidum under anaerobic conditions after 44 hrs by CLSI-M11-47 protocol based agar dilution method; format: functional; conditions: Cutibacterium avidum; method in brief: as §2
# Eubacterium saburreum = assay: Antimicrobial activity against Eubacterium saburreum under anaerobic conditions after 44 hrs by CLSI-M11-47 protocol based agar dilution method; format: functional; conditions: Lachnoanaerobaculum saburreum; method in brief: as §1
# Mogibacterium timidum = assay: Antimicrobial activity against Mogibacterium timidum under anaerobic conditions after 44 hrs by CLSI-M11-47 protocol based agar dilution method; format: functional; method in brief: as §2
# [Clostridium] innocuum = Antimicrobial activity against Clostridium […] under anaerobic conditions after 44 hrs by CLSI-M11-47 protocol based agar dilution method; format: functional; method in brief: as §1
# Clostridium aldenense = assay: Antimicrobial activity against Clostridium aldenense under anaerobic conditions after 44 hrs by CLSI-M11-47 protocol based agar dilution method; format: functional; conditions: Enterocloster aldenensis; method in brief: as §1
# Clostridium bolteae = assay: Antimicrobial activity against Clostridium bolteae under anaerobic conditions after 44 hrs by CLSI-M11-47 protocol based agar dilution method; format: functional; conditions: Enterocloster bolteae; method in brief: as §1
# Clostridium hathewayi = assay: Antimicrobial activity against Clostridium hathewayi under anaerobic conditions after 44 hrs by CLSI-M11-47 protocol based agar dilution method; format: functional; conditions: Hungatella hathewayi; method in brief: as §1
# Clostridium baratii = assay: Antimicrobial activity against Clostridium baratii under anaerobic conditions after 44 hrs by CLSI-M11-47 protocol based agar dilution method; format: functional
# Clostridium butyricum = assay: Antimicrobial activity against Clostridium butyricum under anaerobic conditions after 44 hrs by CLSI-M11-47 protocol based agar dilution method; format: functional
# Clostridium glycolicum = assay: Antimicrobial activity against Clostridium glycolicum under anaerobic conditions after 44 hrs by CLSI-M11-47 protocol based agar dilution method; format: functional; conditions: Terrisporobacter glycolicus; method in brief: as §1
# Clostridium hylemonae = assay: Antimicrobial activity against Clostridium hylemonae under anaerobic conditions after 44 hrs by CLSI-M11-47 protocol based agar dilution method; format: functional; method in brief: as §1
# Lacrimispora sphenoides = assay: Antimicrobial activity against Clostridium sphenoides under anaerobic conditions after 44 hrs by CLSI-M11-47 protocol based agar dilution method; format: functional; method in brief: as §1
compound,measurement,setting,value
CO/N=C(\C(=O)N[C@@H]1C(=O)N2C(C(=O)O)=C(CSc3nc(=O)c(O)nn3C)CS[C@H]12)c1csc(N)n1 [CEFTRIAXONE],MIC50,Bacteroides caccae,> 64 µg/mL
same,MIC90,Bacteroides caccae,> 64 µg/mL
same,MIC50,[1],> 64 µg/mL
same,MIC90,[1],> 64 µg/mL
same,MIC50,Prevotella buccae,0.25 µg/mL
same,MIC90,Prevotella buccae,64 µg/mL
same,MIC50,Prevotella intermedia,1 µg/mL
same,MIC90,Prevotella intermedia,16 µg/mL
same,MIC50,Hoylesella loescheii,1 µg/mL
same,MIC90,Hoylesella loescheii,8 µg/mL
same,MIC50,Prevotella oris,1 µg/mL
same,MIC90,Prevotella oris,8 µg/mL
same,MIC50,Veillonella,4 µg/mL
same,MIC90,Veillonella,8 µg/mL
same,MIC50,Parvimonas micra,0.5 µg/mL
same,MIC90,Parvimonas micra,1 µg/mL
same,MIC50,[2],0.25 µg/mL
same,MIC90,[2],16 µg/mL
same,MIC50,Anaerococcus murdochii,0.25 µg/mL
same,MIC90,Anaerococcus murdochii,16 µg/mL
same,MIC50,Anaerococcus octavius,0.25 µg/mL
same,MIC90,Anaerococcus octavius,16 µg/mL
same,MIC50,Anaerococcus vaginalis,0.25 µg/mL
same,MIC90,Anaerococcus vaginalis,16 µg/mL
same,MIC50,Anaerococcus,0.25 µg/mL
same,MIC90,Anaerococcus,16 µg/mL
same,MIC50,Peptoniphilus harei,0.25 µg/mL
same,MIC90,Peptoniphilus harei,16 µg/mL
same,MIC50,Peptoniphilus lacrimalis,0.25 µg/mL
same,MIC90,Peptoniphilus lacrimalis,16 µg/mL
same,MIC50,Schaalia meyeri,0.125 µg/mL
same,MIC90,Schaalia meyeri,0.5 µg/mL
same,MIC50,[3],0.125 µg/mL
same,MIC90,[3],0.5 µg/mL
same,MIC50,Schaalia odontolytica,0.125 µg/mL
same,MIC90,Schaalia odontolytica,0.5 µg/mL
same,MIC50,Actinomyces turicensis,0.125 µg/mL
same,MIC90,Actinomyces turicensis,0.5 µg/mL
same,MIC50,Cutibacterium acnes,0.015 µg/mL
same,MIC90,Cutibacterium acnes,0.06 µg/mL
same,MIC50,Propionibacterium avidum,0.25 µg/mL
same,MIC90,Propionibacterium avidum,0.5 µg/mL
same,MIC50,Eubacterium saburreum,0.5 µg/mL
same,MIC90,Eubacterium saburreum,2 µg/mL
same,MIC50,Mogibacterium timidum,0.5 µg/mL
same,MIC90,Mogibacterium timidum,2 µg/mL
same,MIC50,[Clostridium] innocuum,8 µg/mL
same,MIC90,[Clostridium] innocuum,16 µg/mL
same,MIC50,Clostridium aldenense,4 µg/mL
same,MIC90,Clostridium aldenense,32 µg/mL
same,MIC50,Clostridium bolteae,4 µg/mL
same,MIC90,Clostridium bolteae,32 µg/mL
same,MIC50,Clostridium hathewayi,4 µg/mL
same,MIC90,Clostridium hathewayi,32 µg/mL
same,MIC50,Clostridium baratii,2 µg/mL
same,MIC90,Clostridium baratii,64 µg/mL
same,MIC50,Clostridium butyricum,2 µg/mL
same,MIC90,Clostridium butyricum,64 µg/mL
same,MIC50,Clostridium glycolicum,2 µg/mL
same,MIC90,Clostridium glycolicum,64 µg/mL
same,MIC50,Clostridium hylemonae,2 µg/mL
same,MIC90,Clostridium hylemonae,64 µg/mL
same,MIC50,Lacrimispora sphenoides,2 µg/mL
same,MIC90,Lacrimispora sphenoides,64 µg/mL
